One compound from ChEMBL document CHEMBL4387702, “Design and synthesis novel di-carbonyl analogs of curcumin (DACs) act as potent anti-inflammatory agents against LPS-induced acute lung injury (ALI)” (Eur J Med Chem, 2019) can be followed below.

For orientation: Tmax means the time at which the peak concentration occurs. The term MRT last denotes a mean duration of stay, worked out from the concentration-time curve. The AUC is concentration integrated over time. Low values mean less exposure, high ones more exposure. The term MRT denotes a mean duration of stay, worked out from the concentration-time curve. As usually defined, the AUC(0-t) is the area under the concentration-time curve up to a stated or last time point. High values mean more exposure, low ones less exposure. What is called Cmax is the maximum level reached in the sampled fluid or tissue. As a reminder, the bioavailability is dose-corrected exposure relative to a reference, in per cent.

Molecules are shown by their SMILES.

Holding throughout (type): ADME, organism-based
What all share (conditions): in vivo

Data set [1] is described as follows: Apparent clearance during terminal phase in Sprague-Dawley rat at 5 mg/kg, iv by UHPLC-MS/MS analysis. The method, boiled down:
(§1)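 Male Sprague-Dawley rats (250 ± 20 g) fasted overnight with free access to water, n = 5 per route. Intravenous dose was 5 mg/kg; the intragastric dose is printed as 20 mg/kg in the methods and 50 mg/kg in the table. Tail blood was taken at 0.083, 0.25, 0.5, 1, 2, 4, 6, 9, 12 and 24 h. Samples were centrifuged (12000 rpm, 10 min), deproteinized with 2 volumes of acetonitrile, re-centrifuged and quantified by UHPLC-MS/MS.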

A short description of data set [2]: Half life in Sprague-Dawley rat at 5 mg/kg, iv by UHPLC-MS/MS analysis. Put shortly: as §1
A short description of data set [3]: Half life in Sprague-Dawley rat at 50 mg/kg, po by UHPLC-MS/MS analysis. The method, boiled down: as §1
The nature of data set [4]: Apparent volume of distribution during terminal phase in Sprague-Dawley rat at 50 mg/kg, po by UHPLC-MS/MS analysis. Put shortly: as §1
Data set [5] is described as follows: Tmax in Sprague-Dawley rat at 50 mg/kg, po by UHPLC-MS/MS analysis. The method, boiled down: (§2)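 Male SD rats (250 ± 20 g), fasted overnight with water ad libitum, dosed intravenously or intragastrically, n = 5. Tail blood taken at 0.083, 0.25, 0.5, 1, 2, 4, 6, 9, 12 and 24 h post-dose and centrifuged 12000 rpm, 10 min. Supernatant mixed with 2 volumes acetonitrile, vortexed and re-centrifuged. Drug measured by UHPLC-MS/MS; PK parameters derived from time-concentration data.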

Data set [6] can be described thus: MRT (0 to t) in Sprague-Dawley rat at 50 mg/kg, po by UHPLC-MS/MS analysis. Put shortly:
as §1

A short description of data set [7]: Tmax in Sprague-Dawley rat at 5 mg/kg, iv by UHPLC-MS/MS analysis. The method, boiled down:
as §2

Data set [8] is described as follows: MRT (0 to t) in Sprague-Dawley rat at 5 mg/kg, iv by UHPLC-MS/MS analysis. Put shortly: as §1
Data set [9] can be described thus: AUC (0 to infinity) in Sprague-Dawley rat at 50 mg/kg, po by UHPLC-MS/MS analysis. Details: dose 50 mg/kg, time infinity, route oral. The method, boiled down:
as §1

Data set [10] can be described thus: MRT (0 to infinity) in Sprague-Dawley rat at 5 mg/kg, iv by UHPLC-MS/MS analysis. The method, boiled down:
as §1

Data set [11] is described as follows: AUC (0 to t) in Sprague-Dawley rat at 50 mg/kg, po by UHPLC-MS/MS analysis. Put shortly: as §1
Data set [12] in a line: Cmax in Sprague-Dawley rat at 5 mg/kg, iv by UHPLC-MS/MS analysis. More on the design: dose 5 mg/kg, route intravenous. The method, boiled down:
as §1

A short description of data set [13]: Oral bioavailability in Sprague-Dawley rat at 50 mg/kg measured up to 24 hrs by LC-MS/MS analysis. The method, boiled down:
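The rat oral and intravenous plasma profiles (n = 5, tail sampling to 24 h, UHPLC-MS/MS) were used. Oral bioavailability was calculated as F = (AUC p.o × Dose i.v)/(AUC i.v × Dose p.o).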

Regarding `COc1cc(/C=C/C(=O)N2CCC/C(=C\c3cc(OC)c(OC)c(OC)c3)C2=O)ccc1OC(C)=O`, the CLz/F in [1] came out at 404.4 L/h/kg. For the same compound, the t1/2 in [2] was 0.2 h; in data set [3], 6.7 h. In addition, the Vz/F in data set [4] came to 827.1 L/kg. Also, the values for the Tmax in data set [5] and in data set [7] were 3.3 h and 6 min, respectively. Also, the MRT last in [6] worked out at 7.8 h; in data set [8], 11.3 h. In addition, the AUC in data set [9] was 325.6 ng·h/mL. In data set [10], the MRT stood at 19.9 h. Also, the AUC(0-t) in data set [11] is 231 ng·h/mL. In addition, the Cmax in data set [12] is 16.4 ng/mL. Further, the bioavailability in data set [13] amounted to 26.6%.
